Screening data: PubChem BioAssay, several laboratories
Calb FLC – C. albicans growth inhibition with fluconazole, primary screen, CaCi-2 strain, Alamar Blue fluorescence; C. albicans CaCi-2 (fluconazole-resistant clinical isolate) + fluconazole, 48 h; growth inhibition, % (test concentration not listed); hit rate 0.57% among 300,000;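 active = growth inhibition above about 58% in most replicates, limit read from the data, passing the limit was not always enough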;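 also: all wells also contain fluconazole at 8 µg/ml as a sub-toxic cotreatment; 0% = median of DMSO wells and 100% = median of geldanamycin control wells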
Efflux pump mplx – inhibitors of Candida efflux pumps in yeast, primary screen, S. cerevisiae, Nile Red, multiplex; S. cerevisiae Candida pump triplex; inhibition, % at 10 µM; hit rate 0.44% among 330,000; AID 485275, 2010;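 active = plate passing quality check with inhibition over a set limit, or well fluorescence over plate mean plus 4 SD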;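 also: Nile Red retained in pooled yeast measured as flow cytometry median fluorescence; 0% = buffer negative control and 100% = Enniatin B positive control; higher means more Nile Red kept so more efflux inhibition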
MC4R ag barr – MC4R agonists recruiting beta-arrestin, primary screen, cell-based, luminescence, agonist arm of biased-ligand search; AID 540308, 2011; hit rate 0.98% among 360,000; Melanocortin receptor 4 (Homo sapiens), P32245; U2OS MC4R beta-arrestin complementation; percent of melanotan II response, DMSO zero; activation, % at 8.9 µM;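 active = activation above a per-plate cutoff, the mean activation of sample wells on that plate plus 3 SD, cut at about 8% in these data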
Target sequence (P32245 whole entry, looked up): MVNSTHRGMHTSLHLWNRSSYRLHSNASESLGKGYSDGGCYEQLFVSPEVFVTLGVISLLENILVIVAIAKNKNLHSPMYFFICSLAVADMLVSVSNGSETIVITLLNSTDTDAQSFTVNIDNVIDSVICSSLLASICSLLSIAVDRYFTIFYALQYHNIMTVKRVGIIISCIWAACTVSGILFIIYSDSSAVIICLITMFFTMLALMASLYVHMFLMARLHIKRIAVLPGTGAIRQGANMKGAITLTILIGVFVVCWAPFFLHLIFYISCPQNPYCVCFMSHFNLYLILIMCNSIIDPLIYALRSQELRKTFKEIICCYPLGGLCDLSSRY
GalR3 antagonist – GalR3 antagonists in HEK293 cells, primary screen, cell-based, fluorescence readout; Galanin receptor type 3 (Homo sapiens), O60755; HEK293 GalR3-CNG cAMP membrane potential fluorescence; galR3 body fused to GalR1 C-terminus; inhibition, % at 3 µM; hit rate 0.44% among 360,000; AID 651719, 2012;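 active = inhibition above the screen-wide average plus 3 SD, cut at about 13% in these data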;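 also: forskolin and galanin both at EC90 stimulate the cells; cAMP rise reported by CNG channel membrane potential dye signal; 0% = forskolin plus galanin with DMSO and 100% = forskolin alone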
Target sequence (O60755 1-299 limits assumed): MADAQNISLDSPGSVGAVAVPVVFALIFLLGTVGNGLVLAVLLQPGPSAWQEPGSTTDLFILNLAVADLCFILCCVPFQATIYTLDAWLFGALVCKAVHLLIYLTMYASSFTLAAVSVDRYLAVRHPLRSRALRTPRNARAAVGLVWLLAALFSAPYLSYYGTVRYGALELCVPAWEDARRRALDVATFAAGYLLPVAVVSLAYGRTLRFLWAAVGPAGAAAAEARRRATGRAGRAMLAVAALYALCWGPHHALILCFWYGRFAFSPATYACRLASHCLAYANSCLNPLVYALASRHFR
H9c2 TAG inh – inhibitors of triacylglycerol accumulation, primary screen, cell-based, uHTS, fluorescence, H9c2. AID 651582, 2012. inhibition, % at 12.5 µM. H9c2 cells, Nile Red lipid (TAG) fluorescence; cells loaded with 200 µM oleic acid. hit rate 0.66% among 230,000;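 active = pattern-corrected inhibition of lipid staining of at least 50% with the nuclear-stain viability signal not falling by more than 50%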;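 also: 0% = DMSO wells and 100% = triacsin C control wells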
MC4R antag cAMP – MC4R antagonists of cAMP signaling, primary screen, cell-based, TR-FRET, antagonist arm of biased-ligand search; Melanocortin receptor 4 (Homo sapiens), P32245; MC4R-expressing cells, MTII-stimulated cAMP, LANCE TR-FRET; inhibition, % at 6.5 µM; hit rate 0.48% among 360,000;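 active = inhibition above its plate's cutoff, the mean of tested wells on that plate plus 3 SD, cut at about 29% in these data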;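 also: 0% = Melanotan II alone and 100% = Melanotan II plus saturating MCL0020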
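material = U2OS cells stably expressing human melanocortin 4 receptor (MC4R) | also added = Melanotan II challenge | dosing = single nominal compound dose of 6.5 µM | detection = TR-FRET with Eu-cAMP and labeled anti-cAMP, 671 nm | replication = singlicate | timing = compound 30 min, challenge 1 h, detection 1 h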
GalR3 conf – GalR3 antagonist hit confirmation, cell-based, fluorescence, triplicate | shares compounds with GalR3 antagonist | HEK293 GalR3 CNG cAMP biosensor, membrane potential fluorescence; galR3 fused to GalR1 carboxy tail; challenged with forskolin and galanin at EC90 | inhibition, % at 3 µM | hit rate 59% among 1,600;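 active = inhibition above the primary screen's cutoff, the mean inhibition of all screened compounds plus 3 SD, cut at about 13% in these data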;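 also: 0% = forskolin plus galanin and 100% = forskolin alone with DMSO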
HEK-CNG parental – nonspecific cAMP agonists in parental HEK-CNG cells, counter-screen for GalR3 antagonist project, cell-based, fluorescence, high throughput. shares compounds with GalR3 antagonist. HEK293-CNG parental cells, cAMP membrane potential fluorescence; normalised: DMSO wells 0%, forskolin wells 100%. activation, % at 3 µM. hit rate 10% among 1,600. AID 652268, 2013; in the data active = activation above about 1.3%
Active calls of the source: *; ? = inconclusive; / = no result shown. In the library only some 2.9% were active in any assay of this set; here they are far more common.

SMILES	Calb FLC	Efflux pump mplx	MC4R ag barr	GalR3 antagonist	H9c2 TAG inh	MC4R antag cAMP	GalR3 conf	HEK-CNG parental
CCC(NC(=O)Nc1nnc(C(F)(F)F)s1)(C(F)(F)F)C(F)(F)F	?	0	0	58*	-48	-2	84*	0
CCCc1ccc(C(=O)NC(=O)c2ccccc2O)cc1	53	0	0	13*	-2	-2	49*	-1
Cc1ccccc1CNC(=O)CC1C(=O)NCCN1CC1CCCCC1 (stereo not given)	-13	0	0	-6	1	9	/	/
N#Cc1ccc(CN2CCN(C(=O)CNC(=O)Cc3cccc4ccccc34)CC2)cc1	/	/	-4	22*	-8	0	10	0
C[C@H](O)[C@@H]1CN2CCc3c([nH]c4c(-c5ccccc5)cccc34)[C@@H]2C[C@@H]1N(C)C(=O)NC1CCCCC1	/	/	/	-3	/	/	/	/
CC(=O)c1ccc(NC(=O)c2ccc3c(c2)C(=O)N(c2ccccn2)C3=O)cc1	-14	0	-1	-8	/	-4	/	/
CN(c1ccccc1)S(=O)(=O)c1cccc(C(=O)NCC(c2cccs2)N2CCOCC2)c1 (stereo not given)	/	/	-1	-6	-6	15	/	/
COc1ccc(-n2c(-c3ccc(Cl)cc3)c[n+]3c2CCc2ccccc2-3)cc1	108*	0	-3	62*	-24	2	57*	1
CCOc1ccc(CO/N=C/c2c(C)[nH]c(=O)[nH]c2=O)cc1	1	0	-5	22*	-6	9	21*	0
Cc1ccc(-c2csc(NC(=O)C3CCN(S(=O)(=O)c4cccs4)CC3)n2)cc1	1	0	-1	101*	/	15	104*	0
CN(CCCNC(=O)c1cn(C)c2ccc(S(=O)(=O)N(C)C)cc2c1=O)c1ccccc1	-1	0	-1	20*	9	8	6	1
CCC(=O)OCCNc1cc(Sc2nccn2C)c2nonc2c1[N+](=O)[O-]	27	0	-3	41*	69*	-24	21*	0
COc1cc(CNCC(O)c2ccccc2)ccc1OCc1ccc(Cl)nc1 (stereo not given)	15	0	0	26*	/	-3	43*	2.3*
O=C1Nc2ccccc2/C1=C/c1cccnc1	-5	0	0	0	10	-18	/	/
O=C(CSC1=NCCS1)Nc1ccnc2ccccc12	-22	0	0	99*	/	-14	109*	0
O=C(CSc1ccccc1Cl)NC1CCCc2ccccc21 (stereo not given)	13	0	-1	1	/	4	/	/
COc1ccc(NS(=O)(=O)c2ccc(NC(=O)c3ccc(N(C)S(C)(=O)=O)cc3)cc2)c(OC)c1	-7	0	3	99*	/	6	107*	-1
O=c1cc(-c2ccccc2)nc(SCCOc2ccccc2Cl)[nH]1	-2	0	-1	13*	-11	17	1	1
CCCCCc1c(-c2ccccc2OC)ncn1CCc1ccccc1OC	/	/	/	-7	/	/	/	/
O=S(=O)(c1ccc2c(c1)OCCO2)N1CCN(c2ncnc3sccc23)CC1	?	0	-1	100*	/	-8	111*	0
COc1cc(CSc2nnnn2-c2ccc(C)cc2)cc(OC)c1OC	10	0	0	96*	/	3	98*	0
C=CCN1C(=O)c2ccc(C(=O)OCC(=O)N(C)C3CCCCC3)cc2C1=O	-10	0	-1	1	-8	-1	/	/
Cc1ccccc1/C=N/Nc1nc2ccccc2[nH]1	6	0	0	-1	11	-12	/	/
O=Cc1cn(CC(=O)N2CCCCCC2)c2ccccc12	-8	0	2	19*	-12	3	6	0
N#Cc1c(N)nc(SCc2ccccn2)c(C#N)c1-c1cccs1	-24	0	4	75*	/	-43	49*	2.5*
SMILES	Calb FLC	Efflux pump mplx	MC4R ag barr	GalR3 antagonist	H9c2 TAG inh	MC4R antag cAMP	GalR3 conf	HEK-CNG parental
Cc1cc(NC(=O)CSc2nnc(NCc3ccccc3)s2)no1	-15	0	1	-4	14	9	/	/
O=C1C(Cc2ccccc2)Nc2ncnc(N3CCOCC3)c2N1Cc1ccc(Cl)cc1 (stereo not given)	7	0	-1	-5	21	10	/	/
CCCCCCCCN1C(=O)[C@H](CC(=O)NCc2cccc3ccccc23)C[C@@]2(C(=O)OCC)CCCC=C12	/	/	/	-3	/	/	/	/
CCCOc1ccc(C(=O)C(CN2CCCC2)c2ccccc2)cc1 (stereo not given)	26	0	0	-2	/	3	/	/
Cc1noc(C)c1S(=O)(=O)NC(=O)C1(C)CCN1C(=O)CC(c1ccccc1)c1ccccc1 (stereo not given)	/	/	-1	-8	-3	-1	/	/
CCc1nc2ccc(C(=O)NCc3ccc4c(c3)OCO4)cn2c1N(C)Cc1ccc(OC)cc1	/	/	-1	-2	3	7	/	/
O=S1(=O)CCSC[C@@H](CN2CCOCC2)N1	/	/	/	-3	/	/	/	/
O=c1[nH][nH]c2c1[C@H](c1ccc(Cl)cc1)O[C@H](C1CCCCC1)C2	/	/	/	-4	/	/	/	/
CCc1ccc2c(c1)C1(NN=C(c3cccc4ccccc34)S1)C(=O)N2 (stereo not given)	-1	0	-3	23*	4	-7	2	0
CC(=O)Nc1ccccc1OCC(=O)c1cc(C)n(Cc2cccs2)c1C	4	0	-2	83*	-127	8	98*	0
CCOc1cccc(C2C(C(=O)c3ccco3)=C(O)C(=O)N2c2nnc(C)s2)c1 (stereo not given)	/	0	-1	22*	-18	11	2	0
Cc1cc(C2(c3ccc(O)c(C)c3)OC(=O)c3ccccc32)ccc1O	3	0	0	-4	/	4	/	/
Cc1ccc2cccc(NC3OC(=O)c4ccccc43)c2n1 (stereo not given)	14	0	-1	-5	/	1	/	/
O=C(O)CCCn1cc(NC(=O)c2c(F)cccc2F)cn1	-41	0	-2	15*	13	-7	5	0
